H69AR inhibit: proliferation blockers of H69AR lung cancer cells, primary screen, cell-based, human, 86K library. H69AR lung tumor viability, ATP luminescence, 72 h; stronger effect = lower value. viability, % at 10 µM. actives 6% (n = 85,000). AID 598, 2007;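 active = viability at or below 40%; inactive = viability above 40%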;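 note: multidrug resistant small cell line overexpressing MRP-1 efflux transporter; 100% = mean luminescence of untreated control wells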
HUVEC prolif 384: inhibitors of HUVEC proliferation, primary screen, cell-based, 384-well | CellTiter-Glo luminescence, 72 h; stronger effect = lower value | viability, % at 10 µM (by protocol) | actives 1.1% (n = 86,000);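 active = viability at or below 30%; inactive = viability above 30%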;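 note: 100% = median luminescence of DMSO-only cell control wells on each plate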
Lung fibro prol: antiproliferative effect on LL 47 fibroblasts – human, LL 47 cells, CellTiter-Glo luminescence, primary screen; LL 47 human lung fibroblast viability, ATP luminescence; stronger effect = lower value; viability, % at 10 µM; actives 1.1% (n = 85,000);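 active = viability at or below 50% in the single dose screen; inactive = viability above 50%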;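 note: compound exposure lasted 72 h before the ATP readout; 100% = median luminescence of untreated cell-only wells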
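material = human LL 47 lung fibroblast cells | dosing = compounds added from tenfold dosing solution, 0.1% DMSO final | timing = overnight cell rest, 72 h compound treatment at 37 °C | measured by = CellTiter-Glo luminescence measuring cellular ATP | evaluation = % viability versus median cells-only luminescence | control set = cell-only wells, no compound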
HCT116 bCat-KO: primary screen for growth suppressors in beta-catenin knockout HCT116 cells (colon tumor, human); HCT116 beta-catenin knockout viability, CellTiter-Glo, 60 h; stronger effect = lower value; viability, % at 10 µM; actives 1.5% (n = 140,000); AID 818, 2007;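 active = viability at or under a set limit, the compound median less 4 SD, cut at about 6% in these data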;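 note: 0% = Hyamine 1622 control at 20 µM and 100% = untreated cell control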
PTEN del growth: growth suppression of PTEN-null HCT116, primary screen, cell-based, CellTiter-Glo | HCT116 PTEN-null viability, 60 h; stronger effect = lower value | actives 1.2% (n = 140,000) | viability, % at 10 µM;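 active = viability at or below a set limit, 4 SD under the median of all tested compounds, cut at about 3.7% in these data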;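 note: PTEN knockout HCT116 line with beta catenin targeted HCT116 as companion control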
* = called active by the depositor; . = no result given. Only a selection was taken, and hits are over-represented in it overall.

SMILES	H69AR inhibit	HUVEC prolif 384	Lung fibro prol	HCT116 bCat-KO	PTEN del growth
COc1ccc(/C=N/N2CCOCC2)cc1COc1ccc(Cl)cc1	.	.	.	40	43
CC(C)(C)C1CCC(=NNC(=O)C(=O)NC2CCCCC2)CC1 (stereo unspecified)	.	.	.	90	93
O=C1NCCCC2c3cc(O)c4ccccc4c3OC12N1CCCCC1 (stereo unspecified)	20*	3.4*	106	19	17
COc1cc(Cl)cc2c1Sc1ccccc1/C2=C/CCN(C)C	2.7*	4.1*	96	2.2*	4
N#C/C(C(N)=O)=c1/ccc2c(c1)N1C3=C(CCCC3)CC3CCCCC31N=2 (stereo unspecified)	1.9*	44	88	10	9
Cc1ccc(-c2nc3cnccn3c2Nc2ccc3c(c2)OCCO3)o1	65	96	98	93	100
CCCCn1nc(C(=O)Oc2ccc3c(C)cc(=O)oc3c2)c2ccccc2c1=O	.	.	.	96	100
Cc1cc(=O)oc2cc(OCC(=O)N3c4ccccc4CC3C)ccc12 (stereo unspecified)	24*	57	62	19	19
Cc1nc2cc3c(cc2c(C)c1C(=O)OC(C)C)OCO3	.	.	.	86	90
CC(C)Cn1c(/C=N/Nc2nc3ccccc3[nH]2)nc2ccccc21	.	.	.	12	14
CN(C)CC/C=C1/c2ccccc2Sc2c(O)cc(Cl)cc21	6.3*	50	54	14	20
COc1cc(C(=O)Oc2ccccc2N)cc(OC)c1OC	86	95	117	100	90
Cc1ccc(NC(=O)c2cc(-n3cnnc3)ccc2Cl)cc1	97	95	100	87	85
CCOC(=O)N1CCN(C(=O)c2ccc3c(=O)n(Cc4ccccc4OC)c(=S)[nH]c3c2)CC1	34*	89	89	93	85
Cc1cc[n+](C2=C([O-])c3ccccc3C(=O)/C2=N\S(=O)(=O)c2cccs2)cc1C	.	.	.	1.6*	1.8*
CO/C=C\C=C/c1nnn(-c2ccc(Cl)cc2)n1	.	.	.	63	57
CC1=CC(=O)C(C(C)C)=C/C1=N/OC(=O)c1cccc([N+](=O)[O-])c1	33*	104	87	51	60
CC[C@H](C)C(=O)O[C@H]1C[C@@H](C)C=C2C=C[C@H](C)[C@H](CC[C@@H]3C[C@@H](O)CC(=O)O3)[C@H]21	46	17*	46*	94	96
CCOC(=O)c1nnc(-c2ccc(C)cc2)nc1Sc1ccc(Cl)cc1	3.3*	69	74	36	27
Cc1[nH]c(=O)[nH]c(=O)c1NS(=O)(=O)c1ccccc1	.	.	.	100	107
O=C1[O][Bi][O]c2ccccc21	91	103	98	.	.
CCN(CC)CCCNC(CC(=O)Nc1cccc([N+](=O)[O-])c1)C(=O)O (stereo unspecified)	.	.	.	92	90
O=C(N/N=C/c1ccc2c(c1)OCO2)C(O)c1ccccc1 (stereo unspecified)	.	.	.	83	95
CCOc1cc(C=O)ccc1OS(=O)(=O)c1ccc(NC(C)=O)cc1	.	.	.	91	85
Cc1cc2c(cc(C(=O)OCC(=O)NCc3cccs3)n2C(C)C)o1	27*	53	69	12	18
SMILES	H69AR inhibit	HUVEC prolif 384	Lung fibro prol	HCT116 bCat-KO	PTEN del growth
Cc1cc(C)c(NC(=O)C(C)c2cccc(C(=O)c3ccccc3)c2)c(C)c1 (stereo unspecified)	.	.	.	39	43
COc1cc(/C=N/NC(=Nc2ccc(C)cc2)c2nc3ccccc3s2)ccc1O	35*	88	82	68	78
O=C(CN1CCN(Cc2ccccc2)CC1)N1CCCc2c1c(=O)oc1ccc(O)cc21	7.6*	31	82	38	34
Cc1ccc2nc3c(cc(C(N)=S)c(=N)n3CCCOC(C)C)c(=O)n2c1	41	82	98	52	36
NS(=O)(=O)c1ccc(CCNc2nc(CN3CCOCC3)nc3sc4c(c23)CCC4)cc1	16*	85	97	.	.
O=C(CN1CCOCC1)Nc1ncc(Cc2cccc(Cl)c2Cl)s1	.	.	.	80	83
Brc1ccc2oc3c(N4CCOCC4)ncnc3c2c1	56	73	85	78	75
CCc1cc2c(=O)n(Cc3ccco3)c(SCC(=O)N3CCCc4ccccc43)nc2s1	102	90	89	61	60
